Source: ChEMBL document CHEMBL3804800, “(E)-3-Heteroarylidenechroman-4-ones as potent and selective monoamine oxidase-B inhibitors” (Eur J Med Chem, 2016)

What was measured:
[1] = Selectivity index, ratio of IC50 for human recombinant microsomal MAO-A expressed in baculovirus infected BTI-TN-5B1-4 cells to IC50 for human recombinant microsomal MAO-B expressed in baculovirus infected BTI-TN-5B1-4 cells
[2] = target: T1, Amine oxidase [flavin-containing] B (Homo sapiens, UniProt P27338); test: biochemical; format: cell-based, BTI-TN-5B1-4
T1 sequence (P27338 whole entry): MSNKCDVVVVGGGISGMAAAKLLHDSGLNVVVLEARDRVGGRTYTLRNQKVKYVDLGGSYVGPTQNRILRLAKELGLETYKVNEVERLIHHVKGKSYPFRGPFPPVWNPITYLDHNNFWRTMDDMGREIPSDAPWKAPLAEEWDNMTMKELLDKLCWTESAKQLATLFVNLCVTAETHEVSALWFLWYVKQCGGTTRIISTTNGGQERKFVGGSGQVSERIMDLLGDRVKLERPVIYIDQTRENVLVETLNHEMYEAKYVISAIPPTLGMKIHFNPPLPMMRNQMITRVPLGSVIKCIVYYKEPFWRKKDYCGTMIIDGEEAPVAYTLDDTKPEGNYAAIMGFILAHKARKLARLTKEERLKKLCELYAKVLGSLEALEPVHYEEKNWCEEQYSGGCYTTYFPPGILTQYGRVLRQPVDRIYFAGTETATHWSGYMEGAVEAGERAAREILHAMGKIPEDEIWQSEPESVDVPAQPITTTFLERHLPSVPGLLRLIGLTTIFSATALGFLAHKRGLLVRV

[3] = target: T2, Amine oxidase [flavin-containing] A (Homo sapiens, UniProt P21397); test: Inhibition of human recombinant microsomal MAO-A expressed in baculovirus infected BTI-TN-5B1-4 cells using p-tyramine as substrate assessed as reduction in H2O2 production at 100 uM preincubated for 15 mins followed by substrate addition measured for 15 mins Amplex red dye based fluorimetric method relative to control; conditions: for inhibition (INH): human, bti-tn-5b1-4, 0.25 h, 100 µM; for inhibition at 100 µM: BTI-TN-5B1-4, human, 0.25 h
T2 sequence (P21397 whole entry): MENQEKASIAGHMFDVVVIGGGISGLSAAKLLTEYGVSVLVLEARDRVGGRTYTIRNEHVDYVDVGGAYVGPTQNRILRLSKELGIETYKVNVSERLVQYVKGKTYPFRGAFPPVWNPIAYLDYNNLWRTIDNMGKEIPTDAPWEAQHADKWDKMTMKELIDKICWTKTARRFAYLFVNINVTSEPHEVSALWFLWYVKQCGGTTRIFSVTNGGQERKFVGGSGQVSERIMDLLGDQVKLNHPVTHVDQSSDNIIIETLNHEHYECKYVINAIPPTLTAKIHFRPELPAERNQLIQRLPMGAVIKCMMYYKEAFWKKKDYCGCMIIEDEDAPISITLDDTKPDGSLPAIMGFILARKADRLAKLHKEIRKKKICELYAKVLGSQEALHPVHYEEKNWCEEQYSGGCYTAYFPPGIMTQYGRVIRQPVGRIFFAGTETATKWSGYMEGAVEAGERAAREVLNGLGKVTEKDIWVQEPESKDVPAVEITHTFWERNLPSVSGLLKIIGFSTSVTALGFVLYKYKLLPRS
Summary of the method: (§1)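 Microsomal hMAO-A or hMAO-B from baculovirus-infected BTI-TN-5B1-4 insect cells. Activity read as H2O2 formed from p-tyramine, detected by Amplex Red resorufin fluorescence. Test compounds were checked for direct reaction with Amplex Red. Highest concentration tested was 100 μM for some compounds and 1 mM for others. Mean ± S.E.M. from five experiments.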

[4] = target: T1, Amine oxidase [flavin-containing] B; test: Reversible inhibition of human recombinant microsomal MAO-B expressed in baculovirus infected BTI-TN-5B1-4 cells at 10 times IC50 using p-tyramine as substrate assessed as reduction in H2O2 production preincubated for 30 mins followed by substrate addition for 15 mins followed by compound dilution by Amplex red dye based fluorimetric method; conditions: bti-tn-5b1-4, 0.25 h
Summary of the method: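 Dilution method. […] The mixture was then diluted 100-fold into buffer containing Amplex Red, horseradish peroxidase and p-tyramine, and the reaction was monitored for 15 min. Slope was compared with a control preincubated and diluted without inhibitor.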

[5] = target: T1, Amine oxidase [flavin-containing] B; test: Inhibition of human recombinant microsomal MAO-B expressed in baculovirus infected BTI-TN-5B1-4 cells using p-tyramine as substrate assessed as reduction in H2O2 production at 1 mM preincubated for 15 mins followed by substrate addition measured for 15 mins Amplex red dye based fluorimetric method; conditions: bti-tn-5b1-4, 0.25 h, 1000 µM; summary of the method: as §1

What does the source list for `O=C1/C(=C/c2cccnc2)COc2ccccc21`?
Ratio IC50 [1]: > 12; IC50 [2]: 8.23 µM; inhibition (INH) [3]: Not Active

With `O=C1/C(=C/c2c[nH]c3ccccc23)COc2ccccc21` as the molecule, how does the Ratio IC50 [1] read?
The Ratio IC50 was 551.

What about the IC50 [2] of the same molecule?
Its IC50 is 0.181 µM.

And the inhibition at 100 µM [3]?
The inhibition at 100 µM was 40%.

Which results are given for `O=C1/C(=C/c2ccccn2)COc2ccccc21`?
Ratio IC50 [1]: > 34; IC50 [2]: 2.94 µM; inhibition (INH) [3]: Not Active

Which Ratio IC50 [1] does the source give for `CN(C)c1ccc(/C=C2\COc3ccccc3C2=O)cn1` here?
Its Ratio IC50 is over 469.

What about the IC50 [2] of the same molecule?
Its IC50 is 0.213 µM.

And the “inhibition (INH)” value [3]?
The value was “Not Active”.

Which “inhibition (INH)” value [3] does the source give for `O=C1Nc2ccccc2C1=O` [ISATIN] here?
Its value is “Not Active”.

Which Ratio IC50 [1] does the source give for `O=C1/C(=C/c2c[nH]cn2)COc2cc(Cl)cc(Cl)c21` here?
The Ratio IC50 was 9.8.

What about the IC50 [2] of the same molecule?
The IC50 was 10.2 µM.

And the inhibition at 100 µM [3]?
The inhibition at 100 µM was 40%.

Which Ratio IC50 [1] does the source give for `O=C1/C(=C/c2ccc[nH]2)COc2ccccc21` here?
Its Ratio IC50 is 7.3.

And the IC50 [2]?
The IC50 was 13.8 µM.

And the inhibition at 100 µM [3]?
Its inhibition at 100 µM is 40%.

With `O=C1/C(=C/c2c[nH]cn2)COc2ccccc21` as the molecule, how does the Ratio IC50 [1] read?
The Ratio IC50 was 5.

What about the IC50 [2] of the same molecule?
Its IC50 is 20.2 µM.

What about the inhibition at 100 µM [3] of the same molecule?
The inhibition at 100 µM was 40%.

With `CN(C)c1ncc(/C=C2\COc3ccccc3C2=O)cn1` as the molecule, how does the Ratio IC50 [1] read?
Its Ratio IC50 is over 415.

And the IC50 [2]?
Its IC50 is 0.241 µM.

And the “inhibition (INH)” value [3]?
Its value is “Not Active”.

Which Ratio IC50 [1] does the source give for `COc1ccc2c(c1)OC/C(=C\c1cnc(N(C)C)nc1)C2=O` here?
Its Ratio IC50 is over 9.6.

What about the IC50 [2] of the same molecule?
The IC50 was 10.4 µM.

And the “inhibition (INH)” value [3]?
Its value is “Not Active”.

With `COc1ccc2c(c1)OC/C(=C\c1c[nH]cn1)C2=O` as the molecule, how does the Ratio IC50 [1] read?
The Ratio IC50 was 9.4.

And the IC50 [2]?
Its IC50 is 10.6 µM.

And the inhibition at 100 µM [3]?
Its inhibition at 100 µM is 40%.

For `O=C1/C(=C/c2ccncc2)COc2ccccc21`, which Ratio IC50 [1] is on record?
Its Ratio IC50 is over 8.

What about the IC50 [2] of the same molecule?
Its IC50 is 12.4 µM.

What about the “inhibition (INH)” value [3] of the same molecule?
The value was “Not Active”.

Which Ratio IC50 [1] does the source give for `O=C1/C(=C/c2cccs2)COc2ccccc21` here?
The Ratio IC50 was 88.

What about the IC50 [2] of the same molecule?
Its IC50 is 1.13 µM.

What about the inhibition at 100 µM [3] of the same molecule?
The inhibition at 100 µM was 40%.

With `CN(C)c1ncc(/C=C2\COc3cc(Cl)cc(Cl)c3C2=O)cn1` as the molecule, how does the Ratio IC50 [1] read?
The Ratio IC50 was over 9450.

And the IC50 [2]?
The IC50 was 0.0106 µM.

And the “inhibition (INH)” value [3]?
Its value is “Not Active”.

And the “inhibition (INH)” value [4]?
The value was “Active”.

What does the source list for `Nc1ncc(/C=C2\COc3ccccc3C2=O)cn1`?
Ratio IC50 [1]: > 5.5; IC50 [2]: 18.3 µM; inhibition (INH) [3]: Not Active

With `O=C1/C(=C/c2ccsc2)COc2ccccc21` as the molecule, how does the Ratio IC50 [1] read?
Its Ratio IC50 is 58.

What about the IC50 [2] of the same molecule?
Its IC50 is 1.73 µM.

And the inhibition at 100 µM [3]?
Its inhibition at 100 µM is 40%.

For `O=C(NCCN1CCOCC1)c1ccc(Cl)cc1` [MOCLOBEMIDE], which “inhibition (INH)” value [5] is on record?
The value was “Not Active”.

What does the source list for `O=C1/C(=C/c2ccco2)COc2ccccc21`?
Ratio IC50 [1]: 27; IC50 [2]: 3.77 µM; inhibition at 100 µM [3]: 40%

For `CN(C)c1ccc(/C=C2\COc3cc(Cl)cc(Cl)c3C2=O)cn1`, which Ratio IC50 [1] is on record?
Its Ratio IC50 is 9.5.

And the IC50 [2]?
The IC50 was 10.5 µM.

What about the inhibition at 100 µM [3] of the same molecule?
The inhibition at 100 µM was 40%.

For `Nc1ccc(/C=C2\COc3ccccc3C2=O)cn1`, which Ratio IC50 [1] is on record?
The Ratio IC50 was over 42.

And the IC50 [2]?
Its IC50 is 2.39 µM.

And the “inhibition (INH)” value [3]?
The value was “Not Active”.
